In ChEMBL document CHEMBL4699596, “Therapeutic Targeting of MMP-12 for the Treatment of Chronic Obstructive Pulmonary Disease” (J Med Chem, 2020):
The source made the active and inactive calls. The rule behind the calls is not given here. Non-standard residues stand in square brackets, D forms with d. Residues, ends and D or L forms follow the SMILES beside them. *: point of attachment. dPhe(4-CF3) = N[C@H](Cc1ccc(C(F)(F)F)cc1)C(=O)O; dBip = N[C@H](Cc1ccc(-c2ccccc2)cc1)C(=O)O; dPhe(3-Cl) = N[C@H](Cc1cccc(Cl)c1)C(=O)O; dPhe(3-Me) = Cc1cccc(C[C@@H](N)C(=O)O)c1; dPhe(4-Cl) = N[C@H](Cc1ccc(Cl)cc1)C(=O)O; dPhe(4-Me) = Cc1ccc(C[C@@H](N)C(=O)O)cc1; dPhe(2-Me) = Cc1ccccc1C[C@@H](N)C(=O)O; dPhe(3-F) = N[C@H](Cc1cccc(F)c1)C(=O)O; dPhe(4-F) = N[C@H](Cc1ccc(F)cc1)C(=O)O; 2Nal = N[C@@H](Cc1ccc2ccccc2c1)C(=O)O; dPhe(2-F) = N[C@H](Cc1ccccc1F)C(=O)O; dIgl = N[C@@H](C(=O)O)C1Cc2ccccc2C1; d(hPhe) = N[C@H](CCc1ccccc1)C(=O)O; Bn = c1ccc(C*)cc1; NHOH = ON*

What was measured:
[1] = biological target: T1, Macrophage metalloelastase (Homo sapiens, UniProt P39900); experiment: Inhibition of recombinant human MMP12 catalytic domain (Gly106 to Gly263 residues) expressed in Escherichia coli BL21 Codon Plus cells using 5-FAM/QXL520 FRET peptide as substrate preincubated for 15 mins followed by substrate addition and measured at 3 mins interval for 60 mins by fluorescence assay
Target sequence in this assay (P39900 whole entry, the tested form may be a part): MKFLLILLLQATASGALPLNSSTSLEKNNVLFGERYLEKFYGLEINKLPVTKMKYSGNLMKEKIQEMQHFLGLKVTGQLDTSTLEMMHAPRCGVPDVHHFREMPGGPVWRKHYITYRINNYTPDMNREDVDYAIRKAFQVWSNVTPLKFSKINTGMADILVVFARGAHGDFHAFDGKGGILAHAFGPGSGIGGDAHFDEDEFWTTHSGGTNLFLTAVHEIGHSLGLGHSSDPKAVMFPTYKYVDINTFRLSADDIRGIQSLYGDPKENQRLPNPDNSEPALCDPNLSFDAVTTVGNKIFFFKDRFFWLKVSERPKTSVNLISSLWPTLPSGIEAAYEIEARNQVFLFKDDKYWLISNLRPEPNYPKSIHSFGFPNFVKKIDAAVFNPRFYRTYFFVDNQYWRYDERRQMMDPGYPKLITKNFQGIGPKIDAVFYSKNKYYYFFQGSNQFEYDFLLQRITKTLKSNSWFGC

[2] = biological target: T1, Macrophage metalloelastase; experiment: Potency index, ratio of MMP408 IC50 to test compound IC50 for inhibition of recombinant human MMP12 catalytic domain (Gly106 to Gly263 residues) expressed in Escherichia coli BL21 Codon Plus cells
Target sequence in this assay (P39900 106-470 limits assumed): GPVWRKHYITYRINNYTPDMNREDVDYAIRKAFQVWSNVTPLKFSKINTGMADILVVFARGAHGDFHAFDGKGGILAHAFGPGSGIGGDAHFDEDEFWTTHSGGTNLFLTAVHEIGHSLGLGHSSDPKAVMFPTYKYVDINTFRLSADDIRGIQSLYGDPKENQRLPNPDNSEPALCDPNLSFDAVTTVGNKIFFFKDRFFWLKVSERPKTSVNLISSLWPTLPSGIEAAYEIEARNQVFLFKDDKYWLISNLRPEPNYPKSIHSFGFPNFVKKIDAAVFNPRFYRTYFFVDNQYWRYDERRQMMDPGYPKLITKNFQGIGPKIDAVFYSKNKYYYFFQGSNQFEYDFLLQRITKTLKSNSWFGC

[3] = biological target: T2, Interstitial collagenase (Homo sapiens) (UniProt P03956); experiment: Inhibition of recombinant human 6His-tagged MMP1 catalytic domain (106 to 261 residues) expressed in Escherichia coli at 4 to 25 nM using 5-FAM/QXL520 FRET peptide as substrate preincubated for 15 mins followed by substrate addition and measured at 3 mins interval for 60 mins by fluorescence assay; conditions: dose nM 4-25, time 75.0 min
T2 sequence (whole entry): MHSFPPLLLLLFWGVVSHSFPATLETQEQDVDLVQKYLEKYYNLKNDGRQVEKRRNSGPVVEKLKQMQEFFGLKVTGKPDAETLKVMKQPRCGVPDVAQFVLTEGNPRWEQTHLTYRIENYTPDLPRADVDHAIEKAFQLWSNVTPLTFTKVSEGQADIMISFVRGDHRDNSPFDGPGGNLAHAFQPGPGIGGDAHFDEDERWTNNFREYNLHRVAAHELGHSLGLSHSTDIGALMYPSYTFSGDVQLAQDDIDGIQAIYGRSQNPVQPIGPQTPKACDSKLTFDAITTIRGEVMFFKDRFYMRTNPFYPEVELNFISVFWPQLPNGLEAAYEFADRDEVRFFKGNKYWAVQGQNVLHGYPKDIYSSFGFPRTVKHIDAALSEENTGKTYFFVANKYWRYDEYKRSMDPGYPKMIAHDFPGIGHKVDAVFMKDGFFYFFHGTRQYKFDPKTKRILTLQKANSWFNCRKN
In short: (§1)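 Catalytic domains, 10 ng enzyme, preincubated with inhibitor 15 min at RT. FRET substrate (SensoLyte 520 kit) then added, fluorescence read every 3 min for 60 min. Inhibitors at 25 nM or 4 nM; percent inhibition reported.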

[4] = biological target: Matrix metalloproteinase-9 (Homo sapiens) (UniProt P14780); experiment: Inhibition of recombinant human 6His-tagged MMP9 catalytic domain (112 to 445 residues) expressed in Escherichia coli at 4 to 25 nM using 5-FAM/QXL520 FRET peptide as substrate preincubated for 15 mins followed by substrate addition and measured at 3 mins interval for 60 mins by fluorescence assay; conditions: dose nM 4-25, time 75.0 min; in short: as §1
Chain of Matrix metalloproteinase-9 (Homo sapiens) (P14780 whole entry, the tested form may be a part): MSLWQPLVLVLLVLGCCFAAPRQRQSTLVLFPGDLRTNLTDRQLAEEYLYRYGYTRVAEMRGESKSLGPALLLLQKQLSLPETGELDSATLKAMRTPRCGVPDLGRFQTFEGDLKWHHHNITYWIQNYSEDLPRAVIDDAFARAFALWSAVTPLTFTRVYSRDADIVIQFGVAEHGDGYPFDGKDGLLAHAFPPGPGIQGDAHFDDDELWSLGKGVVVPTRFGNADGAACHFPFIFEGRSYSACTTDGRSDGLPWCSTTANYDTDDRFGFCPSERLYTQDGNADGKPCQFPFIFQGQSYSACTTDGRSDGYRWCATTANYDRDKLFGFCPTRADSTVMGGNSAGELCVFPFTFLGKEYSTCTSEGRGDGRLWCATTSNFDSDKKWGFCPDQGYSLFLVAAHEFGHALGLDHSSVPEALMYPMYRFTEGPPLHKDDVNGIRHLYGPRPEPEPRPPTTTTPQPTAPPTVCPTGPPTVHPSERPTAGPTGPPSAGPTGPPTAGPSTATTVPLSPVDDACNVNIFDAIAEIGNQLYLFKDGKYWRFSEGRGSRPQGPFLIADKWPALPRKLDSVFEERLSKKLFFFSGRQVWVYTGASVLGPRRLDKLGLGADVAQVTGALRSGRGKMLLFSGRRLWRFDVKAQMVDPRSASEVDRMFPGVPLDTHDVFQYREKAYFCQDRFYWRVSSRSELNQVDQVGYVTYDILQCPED

[5] = biological target: Collagenase 3 (Homo sapiens) (UniProt P45452); experiment: Inhibition of recombinant human 6His-tagged MMP13 catalytic domain (104 to 274 residues) expressed in Escherichia coli at 4 to 25 nM using 5-FAM/QXL520 FRET peptide as substrate preincubated for 15 mins followed by substrate addition and measured at 3 mins interval for 60 mins by fluorescence assay; conditions: dose nM 4-25, time 75.0 min; in short: as §1
[6] = biological target: Matrix metalloproteinase-14 (Homo sapiens) (UniProt P50281); experiment: (§2) Inhibition of recombinant human His-tagged MMP14 expressed in Escherichia coli at 4 to 25 nM using 5-FAM/QXL520 FRET peptide as substrate preincubated for 15 mins followed by substrate addition and measured at 3 mins interval for 60 mins by fluorescence assay; conditions: dose nM 4-25, time 75.0 min; in short: as §1
[7] = biological target: Stromelysin-1 (Homo sapiens) (UniProt P08254); experiment: as §2, with “MMP3 catalytic domain (Pro19 to Glu271 residues)” for “MMP14”; conditions: dose nM 4-25, time 75.0 min; in short: as §1
Chain of Stromelysin-1 (Homo sapiens) (P08254 100-477 limits assumed): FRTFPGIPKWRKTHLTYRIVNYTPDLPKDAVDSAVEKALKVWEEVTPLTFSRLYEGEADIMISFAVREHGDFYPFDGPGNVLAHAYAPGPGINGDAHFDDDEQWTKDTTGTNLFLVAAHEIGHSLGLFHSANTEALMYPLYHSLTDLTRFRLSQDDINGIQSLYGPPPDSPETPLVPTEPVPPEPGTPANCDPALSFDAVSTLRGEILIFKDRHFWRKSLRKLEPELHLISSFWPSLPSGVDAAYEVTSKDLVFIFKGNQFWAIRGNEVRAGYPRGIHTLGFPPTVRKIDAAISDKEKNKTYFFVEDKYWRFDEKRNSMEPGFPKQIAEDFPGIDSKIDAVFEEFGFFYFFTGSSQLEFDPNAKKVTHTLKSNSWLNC

Mus musculus [8] = experiment: Protection against porcine elastase-induced emphysema in ip dosed C57BL/6 mouse model assessed as effect on total BALF cellularity/influx administered once daily for 7 days measured 21 days post initial elastase instillation; assay type: functional, organism-based; conditions: time 19.0 day
In short: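 Same elastase and dosing scheme as line 10 (C57BL/6, intranasal 0.9 U PPE, daily i.p. for 7 days from day 2). At day 21 BAL cell pellet taken up in 200 μl PBS and counted on a hemocytometer. Cytospin differentials of 300 cells per slide. Two-way ANOVA with Tukey post-hoc.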

Mus musculus [9] = experiment: Protection against porcine elastase-induced emphysema in ip dosed C57BL/6 mouse model assessed as decrease in emphysema-like pathology administered once daily for 7 days measured 21 days post initial elastase instillation by H and E staining based light microscopic analysis; assay type: functional, organism-based; conditions: time 19.0 day
In short: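 Male and female C57BL/6 mice, 6–8 weeks, given one intranasal dose of 0.9 U porcine pancreatic elastase in 50 μl PBS (saline controls). From day 2, daily i.p. vehicle or inhibitor for 7 days. At day 21 lungs formalin-inflated at 20 cm pressure, paraffin-embedded, H&E-stained and imaged at 10x. Mean linear intercept = line length/alveolar wall intersections. Two-way ANOVA with Tukey.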

[10] = biological target: T1, Macrophage metalloelastase; experiment: Binding affinity to recombinant human 15N-labelled MMP12 catalytic domain (Gly106 to Gly263 residues) expressed in Escherichia coli BL21 Codon Plus cells assessed as ratio of peak intensities of L212 and I220 in bound versus the unbound form at 10 uM by 1D-1H NMR analysis
Target sequence in this assay (P39900 106-470 limits assumed): as the sequence (P39900 106-470 limits assumed) above

[11] = Cmax in Balb/c mouse at 30 mg/kg, ip by LC-MS/MS analysis; assay type: ADME, organism-based; design: route intraperitoneal, dose 30 mg/kg; conditions: in vivo
In short: (§3)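 Single i.p. dose of 30 mg/kg to 5 Balb-C mice (22–26 g) in 10% DMSO, 40% PEG400, 10% (2-hydroxypropyl)-β-cyclodextrin in PBS. Retro-orbital blood taken at 30 min, 1, 2, 4, 8 and 24 h. Plasma drug measured by extraction and LC/MS against a calibration curve of purified agent.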

[12] = Ratio of Cmax in Balb/c mouse at 30 mg/kg, ip to IC90 for inhibition of recombinant human MMP12 catalytic domain (Gly106 to Gly263 residues) expressed in Escherichia coli BL21 Codon Plus cells; assay type: organism-based; conditions: in vivo
[13] = Tmax in Balb/c mouse at 30 mg/kg, ip by LC-MS/MS analysis; assay type: ADME, organism-based; conditions: in vivo; in short: as §3
[14] = Half life in Balb/c mouse at 30 mg/kg, ip by LC-MS/MS analysis; assay type: ADME, organism-based; conditions: in vivo; in short: as §3

Compound | IC50 [1] [nM] | Ratio [10] | other results
COc1ccc(CCC[C@H](NC(=O)CN2CCOCC2)C(=O)N[C@H](CCc2ccc(OC)cc2)C(=O)N[C@H](Cc2ccc(C)cc2)C(=O)NO)cc1 | 4.4 | – | Ratio IC50 [2]: > 5; inhibition [3]: inactive; inhibition [4]: inactive; inhibition [5]: inactive; inhibition [6]: inactive; inhibition [7]: Active; Activity (Mus musculus [8]): inactive; Activity (Mus musculus [9]): Active
CC(=O)N[C@@H](COCc1ccccc1)C(=O)N[C@H](CCc1ccccc1)C(=O)N[C@H](Cc1ccccc1F)C(=O)NO (Ac-Ser(Bn)-[d(hPhe)]-[dPhe(2-F)]-{NHOH}) | 27.8 | > 1 | –
COC(=O)Nc1ccc2oc3cc(S(=O)(=O)N[C@@H](C(=O)O)C(C)C)ccc3c2c1 | – | – | Activity (Mus musculus [8]): inactive; Activity (Mus musculus [9]): Active
COc1ccc(CC[C@@H](NC(=O)[C@H](CCCc2ccccc2)NC(=O)CN2CCOCC2)C(=O)N[C@H](Cc2ccc(C)cc2)C(=O)NO)cc1 | 4.5 | – | Ratio IC50 [2]: > 5; inhibition [3]: inactive; inhibition [4]: inactive; inhibition [5]: inactive; inhibition [6]: inactive; inhibition [7]: Active; Cmax [11]: 580 nM; Ratio [12]: > 20; Tmax [13]: 2 h; half-life [14]: 5 h; Activity (Mus musculus [8]): inactive; Activity (Mus musculus [9]): Active
CC(=O)N[C@@H](COCc1ccccc1)C(=O)N[C@H](Cc1ccc(-c2ccccc2)cc1)C(=O)N[C@H](Cc1ccccc1)C(=O)NO (Ac-Ser(Bn)-[dBip]-[dF]-{NHOH}) | – | inactive | –
CNC(=O)[C@H](Cc1c[nH]c2ccccc12)NC(=O)[C@@H](CC(=O)NO)CC(C)C [ILOMASTAT] | 2.4 | – | inhibition [7]: Active
CC(=O)N[C@@H](COCc1ccccc1)C(=O)N[C@@H](C(=O)N[C@H](Cc1ccccc1)C(=O)NO)C1Cc2ccccc2C1 (Ac-Ser(Bn)-[dIgl]-[dF]-{NHOH}) | – | inactive | –
CC(=O)N[C@@H](COCc1ccccc1)C(=O)N[C@H](CCc1ccccc1)C(=O)N[C@H](Cc1ccc(OS(=O)(=O)F)cc1)C(=O)NO | – | < 1 | –
CC(=O)N[C@@H](COCc1ccccc1)C(=O)N[C@H](CCc1ccccc1)C(=O)N[C@H](Cc1ccccc1)C(=O)NO (Ac-Ser(Bn)-[d(hPhe)]-[dF]-{NHOH}) | 26.5 | > 1 | inhibition [3]: inactive; inhibition [4]: inactive; inhibition [5]: inactive; inhibition [6]: inactive
CC(=O)N[C@@H](COCc1ccccc1)C(=O)N[C@H](CCc1ccccc1)C(=O)N[C@H](Cc1ccc(C(F)(F)F)cc1)C(=O)NO (Ac-Ser(Bn)-[d(hPhe)]-[dPhe(4-CF3)]-{NHOH}) | 57.1 | 1 | –
CC(=O)N[C@@H](COCc1ccccc1)C(=O)N[C@H](CCc1ccccc1)C(=O)N[C@H](Cc1cccc(C)c1)C(=O)NO (Ac-Ser(Bn)-[d(hPhe)]-[dPhe(3-Me)]-{NHOH}) | 35.5 | > 1 | –
CC(=O)N[C@@H](COCc1ccccc1)C(=O)N[C@H](CCc1ccccc1)C(=O)N[C@H](Cc1cccc(F)c1)C(=O)NO (Ac-Ser(Bn)-[d(hPhe)]-[dPhe(3-F)]-{NHOH}) | 30.2 | > 1 | –
CC(=O)N[C@@H](Cc1c[nH]c2ccccc12)C(=O)N[C@H](CCc1ccccc1)C(=O)N[C@H](Cc1ccccc1)C(=O)NO (HELM PEPTIDE1{[ac].W.[O=C([C@@H](CCc1ccccc1)N[*:1])[*:2]].[dF].[ON[*:1]]}$$$$V2.0) | 34.9 | 1 | –
CC(=O)N[C@@H](Cc1ccc2ccccc2c1)C(=O)N[C@H](CCc1ccccc1)C(=O)N[C@H](Cc1ccccc1)C(=O)NO (Ac-[2Nal]-[d(hPhe)]-[dF]-{NHOH}) | 138 | < 1 | –
CC(=O)N[C@@H](COCc1ccccc1)C(=O)N[C@H](CCc1ccccc1)C(=O)N[C@H](Cc1ccc(F)c(F)c1F)C(=O)NO | 75.9 | 1 | –
CC(=O)N[C@@H](COCc1ccccc1)C(=O)N[C@H](CCc1ccccc1)C(=O)N[C@H](Cc1cccc(Cl)c1)C(=O)NO (Ac-Ser(Bn)-[d(hPhe)]-[dPhe(3-Cl)]-{NHOH}) | 47.2 | > 1 | –
CC(=O)N[C@@H](COCc1ccccc1)C(=O)N[C@H](CCc1ccccc1)C(=O)N[C@H](Cc1ccccc1C)C(=O)NO (Ac-Ser(Bn)-[d(hPhe)]-[dPhe(2-Me)]-{NHOH}) | – | < 1 | –
CC(=O)N[C@@H](COCc1ccccc1)C(=O)N[C@H](CCc1ccc(C(F)(F)F)cc1)C(=O)N[C@H](Cc1ccccc1)C(=O)NO | 16.7 | 1 | –

Further lines, with some results ahead:

IC50 [1] [nM] | Ratio [10] | Compound | other results
42 | > 1 | CC(=O)N[C@@H](COCc1ccccc1)C(=O)N[C@H](CCc1ccccc1)C(=O)N[C@H](Cc1ccc(F)cc1)C(=O)NO (Ac-Ser(Bn)-[d(hPhe)]-[dPhe(4-F)]-{NHOH}) | –
36.1 | 1 | CC(=O)N[C@@H](COCc1ccccc1)C(=O)N[C@H](CCc1ccccc1)C(=O)N[C@H](Cc1ccc(OC(C)=O)cc1)C(=O)NO (Ac-Ser(Bn)-[d(hPhe)]-[dY](Ac)-{NHOH}) | –
42.1 | > 1 | CC(=O)N[C@@H](COCc1ccccc1)C(=O)N[C@H](CCc1ccccc1)C(=O)N[C@H](Cc1ccc(O)cc1)C(=O)NO (Ac-Ser(Bn)-[d(hPhe)]-[dY]-{NHOH}) | –
20.9 | > 1 | CC(=O)N[C@@H](COCc1ccccc1)C(=O)N[C@H](CCc1ccccc1)C(=O)N[C@H](Cc1ccc(C)cc1)C(=O)NO (Ac-Ser(Bn)-[d(hPhe)]-[dPhe(4-Me)]-{NHOH}) | –
20.5 | > 1 | COc1ccc(CCC[C@H](NC(C)=O)C(=O)N[C@H](CCc2ccccc2)C(=O)N[C@H](Cc2ccccc2)C(=O)NO)cc1 | –
19.5 | > 1 | CC(=O)N[C@@H](CCCc1ccccc1)C(=O)N[C@H](CCc1ccccc1)C(=O)N[C@H](Cc1ccccc1)C(=O)NO | –
16.3 | > 1 | COc1ccc(CC[C@@H](NC(=O)[C@H](COCc2ccccc2)NC(C)=O)C(=O)N[C@H](Cc2ccccc2)C(=O)NO)cc1 | –
– | < 1 | CC(=O)N[C@@H](COCc1ccccc1)C(=O)N[C@H](CCCc1ccccc1)C(=O)N[C@H](Cc1ccccc1)C(=O)NO | –
35.1 | > 1 | CC(=O)N[C@@H](COCc1ccccc1)C(=O)N[C@H](CCc1ccccc1)C(=O)N[C@H](Cc1ccc(Cl)cc1)C(=O)NO (Ac-Ser(Bn)-[d(hPhe)]-[dPhe(4-Cl)]-{NHOH}) | –
